Among the data in ChEMBL document CHEMBL1126259, “omega-[(4-Phenyl-2-quinolyl)oxy]alkanoic acid derivatives: a new family of potent LTB4 antagonists” (J Med Chem, 1992) are inhibition and IC50 values, retold here.

Test [1] has as its system Leukotriene B4 receptor 1 (Cavia porcellus). Put plainly: Inhibition of [3H]LTB4 binding to Leukotriene B4 receptor in the guinea pig spleen membranes at a dose of 10 uM. Conditions: Membrane.
Test [2] concerns the target Leukotriene B4 receptor 1 (Homo sapiens, UniProt Q15722). Put plainly: Inhibition of [3H]LTB4 binding to Leukotriene B4 receptor in the human polymorphonuclear leukocytes. The method in brief:
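Human blood PMNs were isolated by dextran T500 sedimentation, Ficoll-Hypaque centrifugation and hypotonic lysis. Cells were suspended in Hanks' solution with 5 mmol/L HEPES and 1 g/L ovalbumin, then incubated on ice for 15 min with 0.5 nmol/L [3H]LTB4 and competitor. Samples were filtered on GF/C, washed and counted. Nonspecific binding was defined with 1000-fold unlabeled LTB4. IC50 was read graphically; mean of three replicates.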

One may read the inhibition as the drop in the measured response relative to a control, in per cent. The low end stands for a response near the control, the high end for a response far below the control. A word on the IC50: it is the concentration at which inhibition is half-maximal. A higher IC50 goes with weaker potency.

Sequence of Leukotriene B4 receptor 1 (Q15722 whole entry): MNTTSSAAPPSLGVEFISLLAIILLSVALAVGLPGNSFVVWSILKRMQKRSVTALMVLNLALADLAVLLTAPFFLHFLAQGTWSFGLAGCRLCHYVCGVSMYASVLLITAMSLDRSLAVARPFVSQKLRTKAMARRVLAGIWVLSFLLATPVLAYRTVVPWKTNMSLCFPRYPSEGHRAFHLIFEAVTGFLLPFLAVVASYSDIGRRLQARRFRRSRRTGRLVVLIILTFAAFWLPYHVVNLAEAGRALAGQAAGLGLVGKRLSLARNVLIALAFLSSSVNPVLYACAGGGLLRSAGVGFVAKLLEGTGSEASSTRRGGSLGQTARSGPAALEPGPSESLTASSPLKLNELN

As for `O=C(O)CCCC/C=C/c1cc(-c2ccccc2)c2ccccc2n1`, the inhibition in test [1] turned out to be 27%.
In test [1], `CC(C)(CCCCSc1cc(-c2ccccc2)c2ccccc2n1)C(=O)O` came in with an inhibition of 33%.
The compound `CC(C)(CCCCOc1cc(-c2ccc(N)cc2)c2ccccc2n1)C(=O)O` showed an IC50 in test [2] of 250 nM.
For `Cc1ccc(-c2cc(OCCCCC(C)(C)C(=O)O)nc3ccccc23)cc1`, the IC50 in test [2] worked out at 100 nM.
Turning to `OCCCCCCOc1cc(-c2ccccc2)c2ccccc2n1`, in test [1], the inhibition amounted to 14%.
Still for that read-out and setting: the same measure for `COc1ccccc1-c1cc(OCCCCC(C)(C)C(=O)O)nc2ccccc12`: 36%; for `O=C(O)CCCCOc1cc(-c2ccccc2)c2ccccc2n1`: 0%.
Consider `CC(C)(CCCCOc1cc(-c2ccccc2)c2ccccc2n1)C(=O)O`, for which the IC50 in test [2] was found to be 4000 nM. This lies in the single-digit micromolar range.
On the same count and under the same terms, under `COc1ccc(/C=C/CCCCOc2ccc(C(=O)c3cccc(C(=O)O)c3)cc2CCC(=O)O)cc1` stands 3.5 nM; under `O=C(O)CCCCCOc1cc(-c2ccc(Cl)cc2)c2ccccc2n1`, 150 nM; under `CC(C)(CCCCOc1cc(-c2ccc(Cl)cc2)c2ccccc2n1)c1nnn[nH]1`, 50 nM.
As for `CC(C)(CCCCNc1cc(-c2ccccc2)c2ccccc2n1)C(=O)O`, in test [1], the inhibition was determined as 0%.
`CC(=O)Nc1ccc(-c2cc(OCCCCC(C)(C)C(=O)O)nc3ccccc23)cc1` returned an inhibition in test [1] of 23%.
Same read-out and setting: under `O=C(CCCCCOc1cc(-c2ccccc2)c2ccccc2n1)N1CCCC1` stands 12%.
On the same count and under the same terms, the same measure for `O=C(O)CCCCCCc1cc(-c2ccccc2)c2ccccc2n1`: 34%.
